Data on seven compounds can be found in ChEMBL document CHEMBL1125826, “Synthesis and biological activity of 5-amino- and 5-hydroxyquinolones, and the overwhelming influence of the remote N1-substituent in determining the structure-activity relationship” (1991).

Holding throughout (format): functional
One assay deals with Streptococcus pyogenes. The assay can be described thus: Antibacterial activity was determined against gram positive organism, Streptococcus pyogenes C203. The settings on record: Streptococcus pyogenes; read-out: MIC. A digest of the protocol: (§1)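 MIC (µg/mL) by standard microtitration against a panel of 10 Gram-positive and Gram-negative organisms; values averaged from multiple experiments.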

Another assay concerns Enterobacter cloacae. Briefly: Antibacterial activity was determined against gram negative organism, Enterobacter cloacae MA2646. To be noted: Enterobacter cloacae; read-out: MIC.
Another assay has as its system Pseudomonas aeruginosa. The assay can be described thus: Antibacterial activity was determined against gram negative organism, Pseudomonas aeruginosa UI-18. The settings on record: Pseudomonas aeruginosa; read-out: MIC. A digest of the protocol:
as §1

Another assay concerns Streptococcus pneumoniae. Briefly: Antibacterial activity was determined against gram positive organism, Streptococcus pneumoniae SV-1. The settings on record: Streptococcus pneumoniae; read-out: MIC. The method, boiled down:
as §1

Another assay concerns Enterococcus faecalis. The assay can be described thus: Antibacterial activity was determined against gram positive organism, Streptococcus faecalis MGH-2. The settings on record: Enterococcus faecalis; read-out: MIC. A digest of the protocol: as §1
For assay [1], the system named is Bacteria. Briefly: MIC ratio measured as the mean MICs of gram-positive bacteria. The method, boiled down:
(§2)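 Geometric mean of the microtitration MICs (µg/mL) over the Gram-negative organisms, and separately over the Gram-positive organisms, of the 10-strain panel; individual MICs averaged from multiple experiments.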

In assay [2] the test system is Staphylococcus aureus. Briefly: Antibacterial activity was determined against gram positive organism, Staphylococcus aureus H228. The settings on record: Staphylococcus aureus; read-out: MIC. The method, boiled down: as §1
Assay [3] concerns Escherichia coli. The assay can be described thus: The in vivo potency was determined in female charles river CD-1 mice infected with Escherichia coli after sc administration. To be noted: Escherichia coli, sc; read-out: PD50. A digest of the protocol: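 Acute lethal systemic infection in female CD-1 mice, 16 mice per route; single subcutaneous dose given at the time of challenge; median protective dose (PD50, mg/kg) determined.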

Assay [4] addresses DNA gyrase (Escherichia coli) (UniProt P0AES6+P0AES4). Briefly: Minimum inhibitory concentration against Escherichia coli DNA-gyrase in supercoiling assay.
Assay [5] relates to Escherichia coli. Briefly: The in vivo potency was determined in female charles river CD-1 mice infected with Escherichia coli after peroral administration. To be noted: Escherichia coli, po; read-out: PD50. The method, boiled down:
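Acute lethal systemic infection in female CD-1 mice, 16 mice per route; single dose given orally by gavage at the time of challenge; median protective dose (PD50, mg/kg) determined.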

The subject of a further assay is Klebsiella pneumoniae. Briefly: Antibacterial activity was determined against gram negative organism, Klebsiella pneumoniae MGH-2. To be noted: Klebsiella pneumoniae; read-out: MIC. The method, boiled down: as §1
Assay [6] has as its system Bacteria. The assay can be described thus: MIC ratio measured as the mean MICs of gram-negative bacteria. A digest of the protocol:
as §2

Assay [7] has as its system Bacteria. The assay can be described thus: Antibacterial activity was determined against gram negative organism, Providencia rettgeri. M1771. The settings on record: Bacteria; read-out: MIC. A digest of the protocol: as §1
The test system of assay [8] is Staphylococcus aureus. The assay can be described thus: Antibacterial activity was determined against gram positive organism, Staphylococcus aureus UC76. The method, boiled down: as §1
The subject of assay [9] is Escherichia coli. The assay can be described thus: Antibacterial activity was determined against gram negative organism, Escherichia coli vogel. To be noted: Escherichia coli; read-out: MIC. The method, boiled down:
as §1

The mark [10] stands for this setting: Staphylococcus aureus, read-out: MIC.

Converted amounts (≈) assume the structure as drawn.

Consider `CC1COc2c(N3CCC(N)C3)c(F)c(N)c3c(=O)c(C(=O)O)cn1c23` (stereo unspecified), for which the MIC in the assay with Streptococcus pyogenes was 1.6 µg/mL (≈ 4.42 µM); in the assay on Enterobacter cloacae, 0.8 µg/mL (≈ 2.21 µM); with Pseudomonas aeruginosa, 1.6 µg/mL (≈ 4.42 µM); in the assay with Streptococcus pneumoniae it was 0.8 µg/mL (≈ 2.21 µM); in the assay on Enterococcus faecalis, 0.8 µg/mL (≈ 2.21 µM); with Staphylococcus aureus [2], 0.8 µg/mL (≈ 2.21 µM). The MIC came out at 2.5 µg/mL (≈ 6.9 µM) in assay [4]; 0.4 µg/mL (≈ 1.1 µM) in the assay on Klebsiella pneumoniae; 1.6 µg/mL (≈ 4.42 µM) in the assay with Bacteria [7]; 0.2 µg/mL (≈ 0.552 µM) in the assay with Staphylococcus aureus [8] (setting [10]); 0.4 µg/mL (≈ 1.1 µM) in the assay on Escherichia coli [9]. Besides, the “Geometric mean MIC over Gram-positive bacteria (µg/mL)” value in the assay on Bacteria [1] amounted to 0.7. The ED50 is 23 mg/kg in the assay with Escherichia coli [3] and greater than 100 mg/kg with Escherichia coli [5]. For the same compound, the Geometric mean MIC over Gram-negative bacteria (µg/mL) in the assay with Bacteria [6] was 0.8.
Turning to `CC1COc2c(N3CCC(N)C3)c(F)cc3c(=O)c(C(=O)O)cn1c23` (stereo unspecified), the MIC was 0.2 µg/mL (≈ 0.576 µM) in the assay with Streptococcus pyogenes; 0.4 µg/mL (≈ 1.15 µM) in the assay on Enterobacter cloacae; 0.4 µg/mL (≈ 1.15 µM) with Pseudomonas aeruginosa; 0.8 µg/mL (≈ 2.3 µM) in the assay with Streptococcus pneumoniae; 1.6 µg/mL (≈ 4.61 µM) in the assay on Enterococcus faecalis; 1.6 µg/mL (≈ 4.61 µM) in the assay with Staphylococcus aureus [2]. Besides, the MIC in [4] worked out at 0.75 µg/mL (≈ 2.16 µM); with Klebsiella pneumoniae, 0.4 µg/mL (≈ 1.15 µM); in the assay with Bacteria [7], 0.8 µg/mL (≈ 2.3 µM); against Staphylococcus aureus [8] it was 0.1 µg/mL (≈ 0.288 µM); in the assay with Escherichia coli [9], 0.4 µg/mL (≈ 1.15 µM). The “Geometric mean MIC over Gram-positive bacteria (µg/mL)” value in the assay on Bacteria [1] is 0.53. Further, the results for the ED50 in the assay on Escherichia coli [3] and in the assay on Escherichia coli [5] were 2 mg/kg and 29 mg/kg, respectively. The Geometric mean MIC over Gram-negative bacteria (µg/mL) with Bacteria [6] was found to be 0.46.
In the case of `CCNCC1CCN(c2cc3c(cc2F)c(=O)c(C(=O)O)cn3C2CC2)C1` (stereo unspecified), the MIC was 0.05 µg/mL (≈ 0.134 µM) in the assay with Streptococcus pyogenes; 0.4 µg/mL (≈ 1.07 µM) with Enterobacter cloacae; 1.6 µg/mL (≈ 4.28 µM) in the assay with Pseudomonas aeruginosa; 0.2 µg/mL (≈ 0.536 µM) in the assay on Streptococcus pneumoniae; 0.2 µg/mL (≈ 0.536 µM) with Enterococcus faecalis; 0.4 µg/mL (≈ 1.07 µM) in the assay on Staphylococcus aureus [2]. Further, the MIC in assay [4] came to 1 µg/mL (≈ 2.68 µM); with Klebsiella pneumoniae, 0.2 µg/mL (≈ 0.536 µM); in the assay on Bacteria [7], 0.8 µg/mL (≈ 2.14 µM); with Staphylococcus aureus [8] (setting [10]), 0.013 µg/mL (≈ 0.0348 µM); in the assay with Escherichia coli [9] it was 0.2 µg/mL (≈ 0.536 µM). Further, the “Geometric mean MIC over Gram-positive bacteria (µg/mL)” value in the assay on Bacteria [1] is 0.1. In addition, the ED50 with Escherichia coli [3] worked out at 2 mg/kg; with Escherichia coli [5], 35 mg/kg. In addition, the Geometric mean MIC over Gram-negative bacteria (µg/mL) in the assay with Bacteria [6] was 0.46.
`CCNCC1CCN(c2cc3c(c(N)c2F)c(=O)c(C(=O)O)cn3C2CC2)C1` (stereo unspecified): the MIC with Streptococcus pyogenes was found to be 0.1 µg/mL (≈ 0.257 µM); in the assay on Enterobacter cloacae, 0.1 µg/mL (≈ 0.257 µM); in the assay with Pseudomonas aeruginosa, 0.8 µg/mL (≈ 2.06 µM); in the assay with Streptococcus pneumoniae, 0.05 µg/mL (≈ 0.129 µM); in the assay on Enterococcus faecalis, 0.025 µg/mL (≈ 0.0644 µM); with Staphylococcus aureus [2] it was 0.2 µg/mL (≈ 0.515 µM). Moreover, the MIC was found to be 1 µg/mL (≈ 2.57 µM) in assay [4]; 0.2 µg/mL (≈ 0.515 µM) with Klebsiella pneumoniae; 0.8 µg/mL (≈ 2.06 µM) with Bacteria [7]; 0.025 µg/mL (≈ 0.0644 µM) with Staphylococcus aureus [8] (setting [10]); 0.1 µg/mL (≈ 0.257 µM) in the assay with Escherichia coli [9]. For the same compound, the “Geometric mean MIC over Gram-positive bacteria (µg/mL)” value in the assay on Bacteria [1] came to 0.057. Further, the results for the ED50 in the assay on Escherichia coli [3] and in the assay on Escherichia coli [5] were 3 mg/kg and 90 mg/kg, respectively. The Geometric mean MIC over Gram-negative bacteria (µg/mL) in the assay with Bacteria [6] is 0.26.
On to `Nc1c(F)c(N2CCNCC2)cc2c1c(=O)c(C(=O)O)cn2C1CC1`, for which the MIC in the assay on Streptococcus pyogenes came out at 0.2 µg/mL (≈ 0.577 µM); in the assay with Enterobacter cloacae, 0.013 µg/mL (≈ 0.0375 µM); in the assay on Pseudomonas aeruginosa it was 0.8 µg/mL (≈ 2.31 µM); with Streptococcus pneumoniae it was 0.1 µg/mL (≈ 0.289 µM); in the assay with Enterococcus faecalis it was 0.1 µg/mL (≈ 0.289 µM); with Staphylococcus aureus [2], 0.1 µg/mL (≈ 0.289 µM). For the same compound, the MIC in [4] amounted to 1 µg/mL (≈ 2.89 µM); in the assay on Klebsiella pneumoniae, 0.025 µg/mL (≈ 0.0722 µM); in the assay with Bacteria [7], 0.025 µg/mL (≈ 0.0722 µM); with Staphylococcus aureus [8] (setting [10]) it was 0.025 µg/mL (≈ 0.0722 µM); in the assay with Escherichia coli [9], 0.013 µg/mL (≈ 0.0375 µM). For the same compound, in the assay with Bacteria [1], the “Geometric mean MIC over Gram-positive bacteria (µg/mL)” value is reported as 0.087. Moreover, the values for the ED50 in the assay with Escherichia coli [3] and with Escherichia coli [5] were 0.3 mg/kg and 4 mg/kg, respectively. In addition, the Geometric mean MIC over Gram-negative bacteria (µg/mL) in the assay on Bacteria [6] worked out at 0.038.
As to `CCn1cc(C(=O)O)c(=O)c2cc(F)c(N3CCNC(C)C3)c(F)c21` (stereo unspecified) [LOMEFLOXACIN], the MIC with Streptococcus pyogenes was 3.1 µg/mL (≈ 8.82 µM); in the assay with Enterobacter cloacae it was 0.1 µg/mL (≈ 0.285 µM); in the assay with Pseudomonas aeruginosa, 1.6 µg/mL (≈ 4.55 µM); in the assay on Streptococcus pneumoniae, 1.6 µg/mL (≈ 4.55 µM); with Enterococcus faecalis, 3.1 µg/mL (≈ 8.82 µM); with Staphylococcus aureus [2], 1.6 µg/mL (≈ 4.55 µM). Moreover, the MIC in assay [4] was determined as 2.5 µg/mL (≈ 7.12 µM); in the assay on Klebsiella pneumoniae it was 0.2 µg/mL (≈ 0.569 µM); in the assay on Bacteria [7], 0.4 µg/mL (≈ 1.14 µM); in the assay on Staphylococcus aureus [8], 0.4 µg/mL (≈ 1.14 µM); with Escherichia coli [9] it was 0.1 µg/mL (≈ 0.285 µM). The “Geometric mean MIC over Gram-positive bacteria (µg/mL)” value in the assay with Bacteria [1] came out at 1.58. Besides, the Geometric mean MIC over Gram-negative bacteria (µg/mL) with Bacteria [6] was determined as 0.26.
Regarding `CCNCC1CCN(c2c(F)c(O)c3c(=O)c(C(=O)O)cn(CC)c3c2F)C1` (stereo unspecified), the MIC in the assay on Streptococcus pyogenes amounted to 0.2 µg/mL (≈ 0.506 µM); in the assay with Enterobacter cloacae, 0.4 µg/mL (≈ 1.01 µM); in the assay with Pseudomonas aeruginosa it was 12.5 µg/mL (≈ 31.6 µM); in the assay on Streptococcus pneumoniae it was 0.2 µg/mL (≈ 0.506 µM); with Enterococcus faecalis, 0.4 µg/mL (≈ 1.01 µM); in the assay on Staphylococcus aureus [2], 0.4 µg/mL (≈ 1.01 µM). Further, the MIC in assay [4] was 2.5 µg/mL (≈ 6.32 µM); in the assay with Klebsiella pneumoniae it was 0.8 µg/mL (≈ 2.02 µM); in the assay with Bacteria [7], 3.1 µg/mL (≈ 7.84 µM); in the assay on Staphylococcus aureus [8] (setting [10]), 0.05 µg/mL (≈ 0.126 µM); in the assay on Escherichia coli [9] it was 0.4 µg/mL (≈ 1.01 µM). The “Geometric mean MIC over Gram-positive bacteria (µg/mL)” value with Bacteria [1] is listed as 0.2. In addition, the Geometric mean MIC over Gram-negative bacteria (µg/mL) in the assay on Bacteria [6] worked out at 1.38.
